# Compounds with a hit are over-represented: about 2.6% of the library has one in this group of screens.
# SENP6 inh = SENP6 protease inhibition; Q9GZR1; Recombinant SENP6 catalytic domain, aminoluciferin luminescence; inhibition, % at 10 µM; hit rate 1.8% among 330,000; AID 2599;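 active = inhibition above about 50% at the single tested dose, limit read from the data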
# Target sequence (Q9GZR1 628-1112 limits assumed): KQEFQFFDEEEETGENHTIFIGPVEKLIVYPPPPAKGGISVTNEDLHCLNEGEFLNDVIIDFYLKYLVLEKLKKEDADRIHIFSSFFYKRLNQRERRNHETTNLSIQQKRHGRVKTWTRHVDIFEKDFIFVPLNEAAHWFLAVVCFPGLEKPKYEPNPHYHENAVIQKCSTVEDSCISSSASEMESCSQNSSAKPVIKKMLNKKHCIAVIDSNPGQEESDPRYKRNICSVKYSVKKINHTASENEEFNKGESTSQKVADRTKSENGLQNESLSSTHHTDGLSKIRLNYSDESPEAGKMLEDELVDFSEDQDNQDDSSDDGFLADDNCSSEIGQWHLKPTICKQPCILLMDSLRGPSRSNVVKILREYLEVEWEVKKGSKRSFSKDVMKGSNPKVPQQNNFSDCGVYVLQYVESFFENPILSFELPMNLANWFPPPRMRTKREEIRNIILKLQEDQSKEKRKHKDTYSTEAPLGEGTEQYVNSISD
# SENP8 block-1 = blocks the human protease SENP8 | inhibition, % at 10 µM | Q96LD8 | hit rate 1.2% among 330,000 | purified SENP8, Z-RLRGG-aminoluciferin cleavage, luminescence; in the data active = inhibition above about 50%
# SENP7 inh = inhibitors of human SENP7 protease | recombinant SENP7, Z-RLRGG-aminoluciferin luminescence, 40 min | inhibition, % at 5 µM | hit rate 1.5% among 330,000;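 active = inhibition above about 50% at the single test dose, limit read from the data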
# SENP8 block-2 = SENP8 (human) protease inhibition | AID 602440 | Q96LD8 | recombinant SENP8, Nedd8 substrate fluorescence | inhibition, % at 20 µM | hit rate 0.64% among 360,000; in the data active = inhibition mostly above about 40%, no sharp cut-off; inactive = mostly below about 27%
# SENP1 inh = inhibitors of human SENP1 SUMO protease catalytic domain; Q9P0U3; hit rate 0.21% among 360,000; inhibition, % at 10 µM; recombinant SENP1 catalytic domain, CyPet-SUMO1-YPet FRET cleavage;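 active = inhibition at least 30% at 10 µM, raw YFP signal under a set limit, fluorescence ratio 0.5 to 1.5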
#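 Test system: hSENP1 catalytic domain, recombinant; Amount: 20 pM final SENP1 enzyme; Medium: Tris pH 8 buffer plus EDTA, NaCl, BME, BSA, NP40, catalase; Schedule: 50 min enzyme reaction, room temperature, light-protected; Technique: FRET fluorescence in CFP and YFP emission channels; Controls: no-enzyme wells low, DMSO-plus-enzyme wells high control.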
# UCH37 DUB inh = blocks the human deubiquitinase UCH37; inhibition, % (no concentration beside the values); AID 588478; hit rate 0.33% among 330,000; Q9Y5K5; purified proteasome/UCH37, Ub-AMC cleavage fluorescence;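 active = mean inhibition over replicate wells above about 20%, limit read from the data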
#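 Material: Human UCH37 enzyme supplied as purified proteasome complex | Schedule: 30 min compound-proteasome preincubation then 25 min substrate reaction, room temperature | Detection: AMC fluorescence from Ub-AMC cleavage, excitation 355 nm, emission 460 nm | Benchmarks: Wells without proteasome as full block, compound-free enzyme plus substrate as uninhibited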
# SENP8 confirm = human SENP8 inhibition, confirmed | shares compounds with SENP7 inh | Recombinant SENP8, Z-RLRGG-aminoluciferin luminescence, 60 min | inhibition, % at 12.5 µM | hit rate 40% among 6,200 | AID 488912;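 active = mean inhibition across replicates above about 50%, limit read from the data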
# SENP6 conf = confirmation of human SENP6 protease inhibitors; shares compounds with SENP7 inh; recombinant SENP6, Z-RLRGG-aminoluciferin luminescence; inhibition, % at 12.5 µM; hit rate 58% among 6,200
# SENP7 confirm = confirmation of human SENP7 protease inhibitors; shares compounds with SENP7 inh; recombinant SENP7, Z-RLRGG-aminoluciferin luminescence, 40 min; inhibition, % at 12.5 µM; hit rate 69% among 6,200; AID 488917
# Casp3 SENP sel = selectivity test for SENP inhibitors: human caspase-3 inhibition; AID 488918; hit rate 60% among 6,200; shares compounds with SENP7 inh; purified caspase-3, Z-DEVD-aminoluciferin luminescence, 60 min; inhibition, % at 12.5 µM;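 active = mean inhibition above about 50%, limit read from the data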
# Target sequence (P42574 28-227 limits assumed): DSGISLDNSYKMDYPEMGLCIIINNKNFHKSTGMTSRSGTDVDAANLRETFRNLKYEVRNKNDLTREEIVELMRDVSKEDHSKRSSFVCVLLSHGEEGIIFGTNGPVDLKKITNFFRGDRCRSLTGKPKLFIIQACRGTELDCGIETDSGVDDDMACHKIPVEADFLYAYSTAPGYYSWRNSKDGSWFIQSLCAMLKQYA
# SENP luc ctr = luminescence interference (SENP counter-screen) | shares compounds with SENP7 inh | Pre-incubated SENP8/Z-RLRGG-aminoluciferin, luciferase luminescence interference | inhibition, % at 12.5 µM | hit rate 39% among 6,200 | AID 488919;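 active = mean inhibition above about 50% when retested at one dose, limit read from the data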
# A number is an active result; 0 = inactive; - = no result given.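 The calls were made as follows, unless noted: active = mean inhibition above about 50% in the one-dose retest (limit read from the data); inactive = the rest.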
SMILES,SENP6 inh,SENP8 block-1,SENP7 inh,SENP8 block-2,SENP1 inh,UCH37 DUB inh,SENP8 confirm,SENP6 conf,SENP7 confirm,Casp3 SENP sel,SENP luc ctr
COC(=O)c1ccc(NC(=O)Nc2ccc(F)cc2)cc1,68.3,0,0,0,0,0,0,0,80.3,0,62.2
O=C(CSc1nnc(SCc2ccccc2)s1)NN=Cc1c(Cl)cccc1Cl,-,-,-,-,-,0,-,-,-,-,-
CON=C(CS(=O)(=O)c1ccc(Br)cc1)c1ccc(OC)cc1,-,-,-,-,-,0,-,-,-,-,-
Cc1ccsc1C=Nn1c(-c2cccnc2)n[nH]c1=S,-,-,-,-,-,0,-,-,-,-,-
CS/C(N)=N/C(=S)Nc1cccc(Cl)c1,58,0,0,0,0,0,72,68,88,57,76
COc1cc(C=NNC(=O)c2ccc(NS(=O)(=O)c3cccs3)cc2)cc(OC)c1O,-,-,-,-,-,0,-,-,-,-,-
COc1ccc2c(=O)c(-c3ccc4c(c3)OCO4)coc2c1,88,84,96,0,0,0,56,87,64,77,0
Cc1cc(C)c(S(=O)(=O)/N=C2/C=C(SCC(=O)O)C(=O)c3ccccc32)cc1C,62,0,0,54,0,-,0,0,0,0,0
O=C(CNC(=O)c1cccc(Br)c1)NN=Cc1ccc2c(c1)OCO2,-,-,-,-,-,0,-,-,-,-,-
O=C(O)c1cc(Cl)ccc1OS(=O)(=O)c1ccc(Cl)s1,0,0,0,0,0,0,-,-,-,-,-
Cc1ccnc(NC(=O)c2ccc(C(=O)c3ccccc3)cc2)c1,79.8,73.0,69.5,0,0,0,71.8,68.9,93.0,85.3,78.0
Cc1oc2ccc(OCc3ccccc3Cl)cc2c1C(=O)O,62,0,0,0,0,0,0,0,51,55,0
COc1ccc(-c2nnn(CC(=O)NCc3ccccc3)n2)cc1OC,0,0,0,0,0,0,-,-,-,-,-
Cc1cc(C)cc(N=Cc2c(O)c3ccccc3oc2=O)c1,0,0,0,0,0,0,-,-,-,-,-
COc1ccccc1C(=O)Nc1ccc2c(c1)OCCO2,53.1,0,0,0,0,0,0,0,70.6,69.2,52.2
CSc1ccccc1NC(=O)Nc1ccc(Cl)cc1,0,92.3,95.8,0,0,0,0,95.8,100.7,85.1,63.2
Cc1nc2sc3c(c2c(=O)n1N=Cc1cccnc1)CCCC3,-,-,-,-,-,0,-,-,-,-,-
CCCNC(=O)C1CC(=O)N(c2ccc(OCc3ccc(F)cc3)cc2)C1 (stereo not drawn),86.8,87.2,87.7,0,0,0,0,55.9,70.9,94.4,0
Cc1ccc(C(=O)c2coc3ccc(O)cc23)cc1,86,88,92,0,0,0,0,94,100,84,84
Clc1ncccc1OCc1ccccc1,0,0,0,0,0,0,-,-,-,-,-
CCOP(=O)(OCC)C(=NOC(=O)c1ccc(OC)cc1)C(N)=O,-,-,-,-,-,0,-,-,-,-,-
COc1cccc(/C=C/c2ccc3cccc(O)c3n2)c1OC,58,0,0,0,0,-,52,0,89,52,0
COc1cc(C=NNC(=O)c2cccc(C(=O)NN=Cc3ccc(O)c(OC)c3)n2)ccc1O,-,-,-,-,-,0,-,-,-,-,-
N#Cc1c(/N=C/c2cccs2)sc2c1CCC2,65,79,95,0,0,-,0,0,0,0,0
O=c1[nH]c(Nc2ccccc2)cc2ccccc12,89,96,94,0,0,0,55,80,59,0,0
SMILES,SENP6 inh,SENP8 block-1,SENP7 inh,SENP8 block-2,SENP1 inh,UCH37 DUB inh,SENP8 confirm,SENP6 conf,SENP7 confirm,Casp3 SENP sel,SENP luc ctr
Oc1ccc(/C=N/Nc2cc(N3CCCC3)nc(N3CCCC3)n2)cc1,0,0,78,0,0,-,0,61,79,0,0
N/C(=N\OC(=O)c1ccc(Cl)c(Cl)c1)c1ccccn1,85,68,95,0,0,0,0,0,65,82,59
O=C(O)c1cccc(NN=Cc2cn(-c3ccccc3)nc2-c2cccs2)c1,-,-,-,-,-,0,-,-,-,-,-
O=C(O)c1ccc(OS(=O)(=O)c2ccc(Cl)s2)c(Cl)c1,56,0,0,0,0,0,0,0,61,54,60
CC(=NNC(=O)c1ccc2ccccc2c1)c1cccnc1,-,-,-,-,-,0,-,-,-,-,-
CCN1CCN(c2nc(N)c([N+](=O)[O-])c(Nc3cccc(C)c3)n2)CC1,0,0,0,0,0,0,-,-,-,-,-
COc1cccc(-c2nnc(NC(=O)c3cccs3)s2)c1,0,0,0,0,0,0,-,-,-,-,-
CC(=NNc1ccc(C)c(Cl)c1)c1cccnc1,-,-,-,-,-,0,-,-,-,-,-
O=C(Nc1ccccc1)Nc1ccc2snnc2c1,61.7,0,61.7,0,0,0,56.4,53.7,76.6,0,63.3
COc1cccc(NC(=O)c2ccccc2F)c1,51,0,0,0,0,0,0,0,67,72,53
COc1ccc2c(c1)-c1nc(N=Cc3cccc(OC)c3O)sc1CC2,-,-,-,-,-,0,-,-,-,-,-
O=C(N/N=C1\CCCc2ccccc21)c1ccccc1Cl,0,0,0,0,0,-,-,-,-,-,-
Cc1nn(-c2ccccc2)c(N2CCCC2)c1C=NNC(=O)c1cc2ccccc2cc1O,-,-,-,-,-,0,-,-,-,-,-
Cc1ccc(NC(=O)CON=Cc2ccc(N(C)C)cc2)cc1,-,-,-,-,-,0,-,-,-,-,-
Cc1ccc(C2=NNC(C(O)C(O)C(O)C(C)O)S2)cc1 (stereo not drawn),0,0,0,0,0,0,-,-,-,-,-
CCOc1ccc(CNC(=S)NN=Cc2ccc([N+](=O)[O-])cc2)cc1,-,-,-,-,-,0,-,-,-,-,-
Cc1ccc2oc3nc(C)c(C(=O)O)cc3c(=O)c2c1,88,81,92,0,0,0,0,0,68,80,56
CCC(=NNC(=O)COc1ccc(Br)cc1)c1ccc(OC)c(OC)c1,-,-,-,-,-,0,-,-,-,-,-
CC(C)OCCCNC(=O)c1cc2c(s1)CS(=O)(=O)C2,0,0,97.8,0,0,0,0,0,0,0,0
CC1(C)Cc2c(sc(NC(=O)Nc3ccccc3)c2C(N)=O)CO1,68.0,55.5,53.1,0,0,0,0,51.9,79.6,52.5,0
COC(=O)c1ccc(NC(=O)Nc2ccccc2C)cc1,91.4,82.9,92.0,0,0,0,89.4,89.3,99.3,89.0,0
Cn1cccc1-c1cc(C(=O)NN=C/C=C/c2ccccc2)[nH]n1,-,-,-,-,-,0,-,-,-,-,-
CC(=O)Nc1ccc(C(C)=NNc2nc(N3CCOCC3)nc(N3CCOCC3)n2)cc1,-,-,-,-,-,0,-,-,-,-,-

# Source: PubChem BioAssay (several laboratories)
